Bioassay records from PubChem.
ZTA DNA inh = blocks Epstein-Barr virus ZTA, an EBNA-1 counter-screen; P03206; inhibition, % at 11 µM; ZTA-DNA binding, fluorescence polarization; AID 2234; hit rate 0.15% among 320,000; in the data active = inhibition above about 33%
EBNA-1 inh = EBNA-1 DNA-binding inhibitors, primary screen, biochemical, fluorescence polarization | inhibition, % at 14.8 µM | hit rate 0.34% among 300,000 | AID 1950, 2009; in the data active = inhibition above about 28%
core dimer inh = inhibitors of HCV core protein dimerization, primary screen, biochemical, TR-FRET, high-throughput. TR-FRET GST/Flag-core106 dimerization, 1536-well. inhibition, % at 5 µM. hit rate 0.33% among 300,000. AID 1899, 2009;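 active = inhibition above the mean of all tested compounds plus 3 SD, set per screening campaign, cut at about 45% in these data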
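Test system: GST/Flag-tagged HCV core106 proteins; Medium: KF-containing HEPES buffer, pH 7.45, DTT, CHAPS, BSA; Times: compound-protein-antibody incubation 4 h at 22.5 °C; Detection: TR-FRET 671 and 617 nm emission; Benchmarks: wells lacking GST-core106 and wells with excess unlabelled core106.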
EBV gp42 inh = Epstein-Barr virus gp42 inhibitors, primary screen, biochemical, uHTS, fluorescence polarization. AID 1085, 2008. Glycoprotein 42 (Epstein-Barr virus (strain AG876)), Q1HVG2. inhibition, % (tested at 21.74 µM). Fluorescence polarization binding assay, mP read-out. hit rate 0.42% among 220,000; in the data active = inhibition above about 50%
Target sequence (Q1HVG2 whole entry, looked up): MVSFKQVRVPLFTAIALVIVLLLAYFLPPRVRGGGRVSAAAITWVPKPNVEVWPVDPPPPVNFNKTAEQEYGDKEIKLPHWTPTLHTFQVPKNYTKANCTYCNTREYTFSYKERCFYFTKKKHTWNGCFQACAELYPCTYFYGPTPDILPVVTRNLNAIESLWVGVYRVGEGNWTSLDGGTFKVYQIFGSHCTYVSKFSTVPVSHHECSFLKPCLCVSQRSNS
GPR7 antag = GPR7 receptor antagonists, primary screen, cell-based, fluorescence, single concentration. Neuropeptides B/W receptor type 1 (Homo sapiens), P48145. GPR7-expressing cells, fluorescence antagonist assay. inhibition, % at 4.4 µM. hit rate 1.1% among 290,000; in the data active = inhibition above about 16%, passing the limit was not always enough;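 also: cells stimulated with the agonist NPW; 0% = agonist with vehicle and 100% = vehicle without agonist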
HCV NS3 hel inh = inhibitors of HCV NS3 helicase, primary screen, biochemical, Cy5 molecular beacon fluorescence; Hepatitis C virus NS3 helicase; hit rate 0.56% among 290,000; NS3 helicase DNA unwinding; inhibition, % at 10.9 µM;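 active = inhibition above the mean of all tested compounds plus 3 SD, set per campaign, cut at about 35% in these data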;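 also: 0% = DMSO wells and 100% = thioflavine S control wells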
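Control set: DMSO versus 110 µM thioflavine S; Material: NS3 helicase fragment of HCV; Measured by: Cy5 fluorescence at 0 and 60 min, beacon hairpin quenching; Read-out basis: percent inhibition from t60/t0 fluorescence ratio; Times: reaction time 60 min, 25 °C; Repeats: single replicate; Compound dosing: single dose, 10.9 µM nominal final, DMSO 0.8% final.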
* hit, by the source's call. Only some compounds are listed: those with a hit (about 2.3% of all), similar ones and a draw of the others.

For CN=C1NN=C(c2cc(C)n(-c3ccc(Cl)cc3)c2C)CS1 the results were ZTA DNA inh 11, EBNA-1 inh 11, core dimer inh 65*, EBV gp42 inh -3, GPR7 antag -6 and HCV NS3 hel inh -4.
Screening CN(C)CCCN(C(=O)CCc1ccccc1)c1nc2c(F)cccc2s1 returned ZTA DNA inh 5, EBNA-1 inh -1, core dimer inh -5, EBV gp42 inh 0, GPR7 antag 21* and HCV NS3 hel inh -81.
Cc1cc(=O)oc(C)c1C(=O)Nc1ccc2nsnc2c1 was read as ZTA DNA inh -5, EBNA-1 inh -4, core dimer inh -2, GPR7 antag -12 and HCV NS3 hel inh -5.
Screening O=C(COc1ccc(Cl)cc1)NCCCNC(=O)c1ccncc1 returned ZTA DNA inh 20, EBNA-1 inh 1, core dimer inh 2, GPR7 antag 5 and HCV NS3 hel inh 2.
Screening O=C(COc1ccccc1Br)N1CCN(C(=O)c2ccco2)CC1 returned ZTA DNA inh 0, EBNA-1 inh 0, core dimer inh -2, GPR7 antag -14 and HCV NS3 hel inh 20.
For CN(C)CCOC(C1CCCCC1)C1CCCCC1 the results were ZTA DNA inh -3, EBNA-1 inh 3, core dimer inh -10, EBV gp42 inh 3, GPR7 antag 34* and HCV NS3 hel inh -12.
CCN(CC)c1ccc(N=Cc2ccc(N(CC)CC)cc2O)cc1 was read as ZTA DNA inh 192*, EBNA-1 inh 129*, core dimer inh -3, EBV gp42 inh -238, GPR7 antag -2 and HCV NS3 hel inh 35.
Screening CN1CCN(C(=O)CSc2nc(-c3cccs3)ccc2C#N)CC1 returned ZTA DNA inh -6, EBNA-1 inh 0, core dimer inh 53*, EBV gp42 inh 25, GPR7 antag 2 and HCV NS3 hel inh 3.
N#CC1=C2SCC(O)(c3ccccc3)N2C(=O)CC1c1ccccc1 (centres undefined) was read as ZTA DNA inh 13, EBNA-1 inh 0, core dimer inh 10, EBV gp42 inh -13, GPR7 antag 17* and HCV NS3 hel inh 1.
COc1ccccc1CN1C[C@@H]2C[C@@H](c3ccc(C)cc3)N3CCC[C@@]23C1=O was read as ZTA DNA inh -20, EBNA-1 inh -10, core dimer inh 4, EBV gp42 inh 5, GPR7 antag -2 and HCV NS3 hel inh 5.
`O=C(/C=C/c1ccc(O)c(O)c1)c1ccccc1O` gave ZTA DNA inh 5, EBNA-1 inh -10, core dimer inh 0, EBV gp42 inh -16, GPR7 antag 2 and HCV NS3 hel inh -10.
For CCOC(=O)c1c(NC(=O)CC)sc2c1CCN(Cc1ccccc1)C2 the results were ZTA DNA inh 2, EBNA-1 inh -8, core dimer inh -2, GPR7 antag 3 and HCV NS3 hel inh -14.
Screening COc1cc(N2CCCC2)c(OC)cc1/C=C(/C#N)c1ccc(F)cc1 returned ZTA DNA inh 1, EBNA-1 inh -5, core dimer inh 0, EBV gp42 inh 139*, GPR7 antag 6 and HCV NS3 hel inh 6.
CN(C)/C=N/c1ncn(-c2ncc(C(F)(F)F)cc2Cl)n1 was read as ZTA DNA inh -3, EBNA-1 inh 4, core dimer inh -6, EBV gp42 inh -7, GPR7 antag -2 and HCV NS3 hel inh 0.
`CCn1c2ccccc2c2cc(NC(=O)c3coc(=O)c(Br)c3)ccc21` gave ZTA DNA inh -8, EBNA-1 inh 1, core dimer inh 4, EBV gp42 inh 97*, GPR7 antag -14 and HCV NS3 hel inh 13.
`COc1ccccc1C(c1nnnn1CCc1ccccc1)N1CCN(c2ccccc2)CC1` (centres undefined) gave ZTA DNA inh -37, EBNA-1 inh -12, core dimer inh -1, EBV gp42 inh 4, GPR7 antag 23* and HCV NS3 hel inh 9.
